# dFosB activator: activators of delta FosB homodimer, primary screen, biochemical, fluorescence polarization, TAMRA-CDK5 oligo, single point. AID 493131, 2011. Protein FosB (Mus musculus), P13346. activation, % at 25 µM. purified delta FosB; percent of positive-control signal above neutral wells. 0.99% of 340,000 active;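 active means mean activation above about 17%, with every replicate also reaching it, limit read from the data, passing the limit was not always enough; inconclusive means only one of the two conditions met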
# GSIS activator: GLuc luminescence reporter in INS-1E cells, primary screen for activators of glucose-dependent secretion of insulin | INS-1E GLuc reporter insulin secretion, 2-3 h | activation, % at 16.6 µM | 0.61% of 370,000 active;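 active means lowest replicate activation of at least 40%, so every replicate reaches that level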;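 further: 0% = median of neutral control wells and 100% = median of IBMX positive control wells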
# Cneo AK release: Cryptococcus neoformans cell lysis inducers, primary screen, AK release luminescence, single concentration; C. neoformans lysis, adenylate kinase release luminescence, 4 h; normalised: neutral wells 0, clomiphene wells 100; lysis activity, % at 15 µM; 0.2% of 360,000 active; AID 651654, 2012;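 active means mean lysis activity across replicates of at least 80%, whatever share of replicates individually reach that level; inactive means mean lysis activity below 80%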
#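 Material: C. neoformans cells | Amount: Yeast cell density of 5 × 10^6 cells/mL | Medium: Fresh YPD growth medium | Dosing: Single dose | Times: Static 4 h at 37 °C with compound, 1 h detection | Detection: AK luminescence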
# Env fusion inh: inhibitors of HIV-1 Env-driven cell-cell fusion, primary screen, HeLa-JRFL effector, CEM21 target cells, luciferase. 1.1% of 360,000 active. AID 651610, 2012. inhibition, % at 12.3 µM;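 active means mean replicate inhibition score of at least 50 and every replicate individually at or above 50; inconclusive means only one of the two criteria met; inactive means mean below 50 and not all replicates reaching 50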;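 further: 0% = plate neutral controls and 100% = maraviroc near 300 nM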
# miR-122 sensor: miR-122 Renilla sensor signal increase in Huh7, primary screen, miR-122 inhibitor project, cell-based, single point, plate reader; activation (reporter increase), % at 12.5 µM; 0.3% of 340,000 active; Huh7 miR-122 Renilla luciferase sensor, 48 h; neutral wells = 0, positive control = 100;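 active means mean replicate activation score at least 90 and every replicate individually at or above 90; inconclusive means only one of the two criteria met; inactive means neither criterion met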;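 further: higher luciferase means less miR-122 activity so hits act as miR-122 inhibitors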
# Rtt109 Vps75: inhibitors of C. albicans Rtt109/Vps75 HAT, primary screen, biochemical, ThioGlo CoA-SH fluorescence, plate reader; purified Rtt109/Vps75, 4 h; 0.16% of 330,000 active; inhibition, % at 34.9 µM;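 active means inhibition of at least 50% in every replicate; inconclusive means best replicate reaches 50% inhibition but some replicates fall short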
# Target sequence (Q5AAJ8 whole entry, looked up): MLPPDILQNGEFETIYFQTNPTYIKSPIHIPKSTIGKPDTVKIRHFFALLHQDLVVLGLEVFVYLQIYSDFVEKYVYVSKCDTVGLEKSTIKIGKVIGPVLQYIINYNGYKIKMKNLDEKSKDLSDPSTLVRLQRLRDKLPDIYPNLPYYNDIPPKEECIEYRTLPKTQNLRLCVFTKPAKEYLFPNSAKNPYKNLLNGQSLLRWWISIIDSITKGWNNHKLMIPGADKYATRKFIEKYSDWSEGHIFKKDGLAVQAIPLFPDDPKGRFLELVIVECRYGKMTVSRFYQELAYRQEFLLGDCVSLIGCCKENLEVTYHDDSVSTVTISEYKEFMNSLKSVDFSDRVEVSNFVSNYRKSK
# The depositor's hits bear a star; u = inconclusive; x = no result given; + = active, no number; ! = a repeat was not active; [ ] = dose if it differs, or a comment. In the library only some 2.4% were active in any assay of this set; here they are far more common.
SMILES,dFosB activator,GSIS activator,Cneo AK release,Env fusion inh,miR-122 sensor,Rtt109 Vps75
Cc1ccc(S(=O)(=O)N2C(=O)C(c3ccccc3)SC2=Nc2ccccc2)cc1 (stereo not given),43*,x,5,x,6,1
CCN(CC)S(=O)(=O)c1cccc2cccnc12,-1,x,x,-20,x,6
COc1cccc(S(=O)(=O)Nc2ccc3c(c2)[C@@H]2C[C@H](CC(=O)N(C)C)O[C@@H](CO)[C@@H]2O3)c1,x,-6,21,x,-4[16.7 µM],x
Cc1ccc(S(=O)(=O)N(C)C[C@H]2Oc3cc(-c4cccc(F)c4)ccc3S(=O)(=O)N([C@H](C)CO)C[C@H]2C)cc1,x,6,-3,64*[16.7 µM],13[16.7 µM],x
Cc1ccc(Nc2nc(NCC3CCCO3)nc(N)c2[N+](=O)[O-])cc1 (stereo not given),-4,81*,x,-48,x,-5
COc1ccc(N(CC(=O)Nc2cc(C)on2)S(=O)(=O)c2ccc(Cl)cc2)cc1,2,x,0,x,-1,-9
O=C(Cn1c2ccccc2c(=O)c2ccccc21)N/N=C/c1cc([N+](=O)[O-])ccc1N1CCCCC1,-1,-10,-2,21,3,-6
COc1ccc(N2C(S)=C(C#N)C(=O)NC2c2ccco2)cc1 (stereo not given),-3,-6,x,x,x,63*
Cc1ccc(S(=O)(=O)N(C)C[C@H]2Oc3cc(C4=CCCC4)ccc3S(=O)(=O)N([C@H](C)CO)C[C@H]2C)cc1,x,5,1,60*[16.7 µM],31[16.7 µM],x
CNC[C@H]1Oc2ccc(NC(C)=O)cc2CC(=O)N(C)C[C@H]1C,x,13,x,x,x,x
COc1ccc(CC(N)c2csc(Nc3nncc4ccccc34)n2)cc1 (stereo not given),x,41,-2,58*,-6,x
C[C@H]1CN([C@@H](C)CO)C(=O)c2cc(-c3ccncc3)cnc2O[C@@H]1CN(C)S(=O)(=O)c1ccc(F)cc1,x,19,6,x,6[16.7 µM],x
C[C@H]1CN([C@@H](C)CO)C(=O)c2cc(-c3cccc(F)c3)cnc2O[C@H]1CN(C)C(=O)C1CC1,x,2,x,13[16.7 µM],-4[16.7 µM],x
C[C@@H]1CN([C@@H](C)CO)C(=O)Cc2cc(NS(=O)(=O)c3ccc(F)cc3)ccc2O[C@H]1CN(C)Cc1ccc(C(F)(F)F)cc1,x,-9,5,56*[16.7 µM],-10[16.7 µM],x
O=C(Nc1cccc(F)c1)N[C@H]1CC[C@H](CCNS(=O)(=O)c2cccc(Cl)c2)O[C@@H]1CO,x,-10,105*,u,x,x
C[C@H]1CCCCO[C@H](CN(C)Cc2ccncc2)[C@@H](C)CN([C@@H](C)CO)C(=O)c2cc(NC(=O)CCCN(C)C)ccc2O1,x,9,98*,-19[16.7 µM],6[16.7 µM],x
O=[N+]([O-])c1ccc(O)c(/C=N/Nc2ccc(Cl)nn2)c1,5,34,0,82*,-46,26
CCc1nnc(NC(=O)C(c2ccccc2)c2ccccc2)s1,-8,103*,1,16,x,-4
COc1ccccc1NS(=O)(=O)c1cc(NC(=O)c2cccc(S(=O)(=O)N(C)C)c2)ccc1N1CCOCC1,9,-2,x,-1,135*,0
COc1ccc(C(=O)N2C[C@H]3[C@@H](c4ccccc42)[C@@H](CO)N3Cc2ccc(Cl)cc2)cc1,x,-14,-3,x,-14[16.7 µM],x
COc1ccc(N2CCN(S(=O)(=O)c3ccc(-c4cc(C)no4)s3)CC2)cc1,8,86*,-1,1,4,4
Cc1cc(OCCCN2CCC(C(O)(c3ccccc3)c3ccccc3)CC2)ccc1Br,x,477*,x,0,x,x
Cc1c(CC(=O)O)c(=O)oc2c(C)c(OCc3ccccc3Br)ccc12,-15,41*,-1,1,5,0
CCN(CCC(=O)O)c1ccccc1,0,63*,x,x,-1,7
CCCC#Cc1ccc2c(c1)O[C@@H](CN(C)C(=O)C1CC1)[C@H](C)CN([C@H](C)CO)S2(=O)=O,x,-20,6,7[16.7 µM],37[16.7 µM],x
SMILES,dFosB activator,GSIS activator,Cneo AK release,Env fusion inh,miR-122 sensor,Rtt109 Vps75
C[C@@H]1CN([C@@H](C)CO)C(=O)c2cccc(NC(=O)C3CCCCC3)c2O[C@@H]1CN(C)Cc1ccc(C(=O)Nc2ccccc2N)cc1,x,-3,-8,-35[16.7 µM],185*[16.7 µM],x
O=C(C[C@H]1C[C@@H]2c3cc(NS(=O)(=O)c4ccc(F)cc4)ccc3O[C@@H]2[C@@H](CO)O1)NCc1ccc(-c2ccccc2)cc1,x,-14,-40,71*[16.7 µM],-7[16.7 µM],x
CCCC#Cc1cnc2c(c1)C(=O)N([C@H](C)CO)C[C@@H](C)[C@@H](CN(C)C(=O)Nc1ccc(OC)cc1)O2,x,-22,-1,-18[16.7 µM],-4[16.7 µM],x
CO[C@@H]1CN(C)C(=O)c2ccc(NC(=O)c3ccc(Oc4ccccc4)cc3)cc2OC[C@H](C)NC[C@H]1C,x,-7,-1,22[16.7 µM],-32[16.7 µM],x
Cc1ccc(CCNC(=O)C2CCN(S(=O)(=O)c3cccc4nonc34)CC2)cc1,-6,x,1,x,-2,14
O=C(NCC[C@@H]1CC[C@@H](NS(=O)(=O)c2ccc(F)cc2)[C@@H](CO)O1)Nc1ccc(F)cc1,x,-17,-5,4[16.7 µM],x,x
COC(=O)c1ccc2nc(Nc3nc4ccc(F)cc4s3)sc2c1,-5,x,1,57*,7,-10
Cc1cc([N+](=O)[O-])ccc1N,0,42*,x,-24,x,-2

# Compound activity as filed in PubChem.
